Results from ChEMBL document CHEMBL1141179 (J Med Chem, 2005).
pIC50: −log10 of the molar value.

Tests used:
[1] = target: Somatostatin receptor type 4 (Homo sapiens, UniProt P31391); assay: Inhibition of 125I-[Leu8,D-Trp22,Tyr25]SRIF-28 binding to human somatostatin receptor type 4
[2] = target: Somatostatin receptor type 3 (Homo sapiens, UniProt P32745); assay: Inhibition of 125I-[Leu8,D-Trp22,Tyr25]SRIF-28 binding to human somatostatin receptor type 3
In short: (§1)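 Human sst2 or sst3 receptor stably expressed in CCL39 cells. 20 µm cryostat sections of cell membrane pellets were used for autoradiographic binding. IC50 (nM) came from competitive displacement. Values are mean ± SEM when N ≥ 3; otherwise mean with single values.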

[3] = target: Somatostatin receptor type 2 (Homo sapiens, UniProt P30874); assay: Inhibition of 125I-[Leu8,D-Trp22,Tyr25]SRIF-28 binding to human somatostatin receptor type 2; in short: as §1
Somatostatin receptor type 2, sequence (P30874 whole entry): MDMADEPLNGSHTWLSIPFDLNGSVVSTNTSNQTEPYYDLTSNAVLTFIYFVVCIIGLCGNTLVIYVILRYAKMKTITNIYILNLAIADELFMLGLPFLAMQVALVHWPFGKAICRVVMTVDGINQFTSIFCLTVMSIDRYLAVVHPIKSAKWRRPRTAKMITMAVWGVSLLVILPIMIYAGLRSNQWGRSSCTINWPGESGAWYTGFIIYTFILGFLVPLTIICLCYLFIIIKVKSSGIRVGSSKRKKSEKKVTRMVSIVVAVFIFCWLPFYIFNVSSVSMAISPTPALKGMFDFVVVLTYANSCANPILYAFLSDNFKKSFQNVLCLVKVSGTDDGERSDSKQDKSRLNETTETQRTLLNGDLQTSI

[4] = target: Somatostatin receptor type 1 (Homo sapiens, UniProt P30872); assay: Inhibition of 125I-[Leu8,D-Trp22,Tyr25]SRIF-28 binding to human somatostatin receptor type 1
Somatostatin receptor type 1, sequence (P30872 whole entry): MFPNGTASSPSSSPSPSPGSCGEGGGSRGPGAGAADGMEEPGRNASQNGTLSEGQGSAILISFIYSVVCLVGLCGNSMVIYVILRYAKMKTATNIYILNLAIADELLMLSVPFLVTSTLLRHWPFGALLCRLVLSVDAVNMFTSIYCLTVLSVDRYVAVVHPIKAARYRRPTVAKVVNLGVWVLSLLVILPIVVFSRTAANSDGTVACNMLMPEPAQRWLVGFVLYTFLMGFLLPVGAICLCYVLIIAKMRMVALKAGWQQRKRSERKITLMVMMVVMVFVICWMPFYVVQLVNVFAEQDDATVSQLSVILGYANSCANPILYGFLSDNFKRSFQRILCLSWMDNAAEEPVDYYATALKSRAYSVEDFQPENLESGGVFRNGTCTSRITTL
In short: (§2)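 Human sst1 or sst5 receptor stably expressed in CHO-K1 cells. 20 µm cryostat sections of cell membrane pellets were used for receptor autoradiography. IC50 (nM) came from competitive radioligand displacement. Values are mean ± SEM when N ≥ 3; otherwise mean with single values.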

[5] = target: Somatostatin receptor type 5 (Homo sapiens, UniProt P35346); assay: Inhibition of 125I-[Leu8,D-Trp22,Tyr25]SRIF-28 binding to human somatostatin receptor type 5; in short: as §2
Somatostatin receptor type 5, sequence (P35346 whole entry): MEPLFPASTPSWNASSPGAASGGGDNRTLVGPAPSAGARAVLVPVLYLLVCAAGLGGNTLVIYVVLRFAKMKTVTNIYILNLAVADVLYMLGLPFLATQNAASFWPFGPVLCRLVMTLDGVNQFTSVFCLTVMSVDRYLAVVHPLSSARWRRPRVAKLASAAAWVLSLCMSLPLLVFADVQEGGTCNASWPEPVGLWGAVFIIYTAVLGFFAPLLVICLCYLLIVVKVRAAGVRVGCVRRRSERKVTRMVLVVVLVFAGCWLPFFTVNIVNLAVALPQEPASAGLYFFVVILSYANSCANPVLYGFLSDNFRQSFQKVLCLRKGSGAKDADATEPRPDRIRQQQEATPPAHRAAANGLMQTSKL

Somatostatin receptor type 4, sequence (P31391 whole entry): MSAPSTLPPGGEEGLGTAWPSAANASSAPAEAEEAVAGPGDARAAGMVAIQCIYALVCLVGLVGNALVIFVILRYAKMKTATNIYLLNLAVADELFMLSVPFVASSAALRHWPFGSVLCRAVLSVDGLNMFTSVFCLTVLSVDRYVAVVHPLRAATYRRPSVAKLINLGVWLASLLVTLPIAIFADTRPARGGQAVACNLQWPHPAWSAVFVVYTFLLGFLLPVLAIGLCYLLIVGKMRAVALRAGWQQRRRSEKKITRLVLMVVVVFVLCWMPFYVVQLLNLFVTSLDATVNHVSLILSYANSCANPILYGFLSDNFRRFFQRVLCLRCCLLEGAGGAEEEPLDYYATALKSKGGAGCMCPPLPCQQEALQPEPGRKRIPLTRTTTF
Somatostatin receptor type 3, sequence (P32745 whole entry): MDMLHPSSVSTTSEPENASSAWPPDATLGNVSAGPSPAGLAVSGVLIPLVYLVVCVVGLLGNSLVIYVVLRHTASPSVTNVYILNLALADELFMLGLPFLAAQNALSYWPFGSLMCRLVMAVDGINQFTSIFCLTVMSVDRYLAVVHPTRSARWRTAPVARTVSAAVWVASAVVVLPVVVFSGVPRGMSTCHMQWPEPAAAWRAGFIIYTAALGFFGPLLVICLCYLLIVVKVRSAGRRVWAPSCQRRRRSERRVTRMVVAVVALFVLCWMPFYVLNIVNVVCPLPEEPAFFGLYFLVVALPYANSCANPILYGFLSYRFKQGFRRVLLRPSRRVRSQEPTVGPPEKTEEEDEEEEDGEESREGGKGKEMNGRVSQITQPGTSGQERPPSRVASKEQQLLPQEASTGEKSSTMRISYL

| Structure (SMILES) | pIC50 [1] | pIC50 [2] | pIC50 [3] | pIC50 [4] | pIC50 [5] |
| --- | --- | --- | --- | --- | --- |
| CC(C)NCc1ccc(C[C@@H]2NC(=O)[C@@H](Cc3c[nH]c4ccccc34)NC(=O)[C@H](Cc3ccccc3)NC(=O)[C@@H]3CC(=O)NC[C@H](NC(=O)[C@H](Cc4ccccc4)NC(=O)[C@H]([C@@H](C)O)NC2=O)C(=O)N[C@@H](CO)C(=O)N[C@H](C(=O)O)CSSC[C@H](NC(=O)[C@@H](N)Cc2ccc(O)cc2)C(=O)N[C@@H](CCCCN)C(=O)N3)cc1 | < 6.00 | < 6.00 | < 6.00 | < 6.00 | < 6.00 |
| C[C@@H](O)[C@@H]1NC(=O)[C@H](CCCCN)NC(=O)[C@@H](Cc2c[nH]c3ccccc23)NC(=O)[C@H](Cc2ccccc2)NC(=O)[C@H](Cc2ccccc2)NC(=O)[C@@H](N)CSSC[C@@H](C(=O)O)NC1=O | < 6.00 | < 6.00 | 6.22 | < 6.00 | < 6.00 |
| CC(C)NCc1ccc(C[C@@H]2NC(=O)[C@@H](Cc3c[nH]c4ccccc34)NC(=O)[C@@H]3CCC(=O)NCCCC(=O)NCCC[C@H](NC(=O)[C@H](Cc4ccccc4)NC(=O)[C@H]([C@@H](C)O)NC2=O)C(=O)N[C@@H](CO)C(=O)N[C@H](C(=O)O)CSSC[C@H](NC(=O)[C@@H](N)Cc2ccc(O)cc2)C(=O)N[C@@H](CCCCN)C(=O)N[C@@H](Cc2ccccc2)C(=O)N3)cc1 | < 6.00 | < 6.00 | < 6.00 | 6.78 | < 6.00 |
| CC(C)NCc1ccc(C[C@H]2C(=O)N[C@@H]([C@@H](C)O)C(=O)N[C@@H](Cc3ccc(O)c(I)c3)C(=O)N[C@H]3CCCCCCNC(=O)CC[C@H](NC(=O)[C@H](Cc4ccccc4)NC(=O)[C@H](CCCCN)NC(=O)[C@@H](N)CSSC[C@@H](C(=O)O)NC(=O)[C@H](CO)NC3=O)C(=O)N[C@H](Cc3c[nH]c4ccccc34)C(=O)N2C)cc1 | 6.21 | < 6.00 | < 6.00 | 7.34 | < 6.00 |
| CC(C)NCc1ccc(C[C@@H]2NC(=O)[C@@H](Cc3c[nH]c4ccccc34)NC(=O)[C@@H]3CCC(=O)NCCC(=O)NCCC[C@H](NC(=O)[C@H](Cc4ccccc4)NC(=O)[C@H]([C@@H](C)O)NC2=O)C(=O)N[C@@H](CO)C(=O)N[C@H](C(=O)O)CSSC[C@H](NC(=O)[C@@H](N)Cc2ccc(O)cc2)C(=O)N[C@@H](CCCCN)C(=O)N[C@@H](Cc2ccccc2)C(=O)N3)cc1 | < 6.00 | < 6.00 | < 6.00 | 7.19 | < 6.00 |
| CC(C)NCc1ccc(C[C@@H]2NC(=O)[C@@H](Cc3c[nH]c4ccccc34)NC(=O)[C@@H](NC(=O)[C@@H](N)Cc3ccccc3)CCC(=O)NCCCC[C@@H](C(=O)N[C@@H](CO)C(=O)O)NC(=O)[C@H](Cc3ccccc3)NC(=O)[C@H]([C@@H](C)O)NC2=O)cc1 | < 6.00 | < 6.00 | < 6.00 | < 6.00 | < 6.00 |
| CC(C)NCc1ccc(C[C@H]2C(=O)N[C@@H]([C@@H](C)O)C(=O)N[C@@H](Cc3ccc(O)c(I)c3)C(=O)N[C@@H]3CCCCCCNC(=O)CC[C@H](NC(=O)[C@H](Cc4ccccc4)NC(=O)[C@H](CCCCN)NC(=O)[C@@H](N)CSSC[C@@H](C(=O)O)NC(=O)[C@H](CO)NC3=O)C(=O)N[C@H](Cc3c[nH]c4ccccc34)C(=O)N2C)cc1 | 6.67 | < 6.00 | < 6.00 | 6.21 | < 6.00 |
| C[C@@H](O)[C@@H]1NC(=O)[C@H](Cc2ccccc2)NC(=O)[C@H]([C@@H](C)O)NC(=O)[C@H](CCCCN)NC(=O)[C@@H](Cc2c[nH]c3ccccc23)NC(=O)[C@H](Cc2ccccc2)NC(=O)[C@H](Cc2ccccc2)NC(=O)[C@@H](N)CSSC[C@@H](C(=O)O)NC(=O)[C@H](CO)NC1=O | 8.48 | 6.65 | 7.55 | 7.10 | 8.07 |
| CC(C)NCc1ccc(C[C@H]2C(=O)N[C@@H]([C@@H](C)O)C(=O)N[C@@H](Cc3ccc(O)c(I)c3)C(=O)N[C@H]3CCCCNC(=O)CC[C@H](NC(=O)[C@H](Cc4ccccc4)NC(=O)[C@H](CCCCN)NC(=O)[C@@H](N)CSSC[C@@H](C(=O)O)NC(=O)[C@H](CO)NC3=O)C(=O)N[C@H](Cc3c[nH]c4ccccc34)C(=O)N2C)cc1 | < 6.00 | 6.60 | < 6.00 | 7.85 | < 6.00 |
| CC(C)NCc1ccc(C[C@@H]2NC(=O)[C@@H](Cc3c[nH]c4ccccc34)NC(=O)[C@@H]3CCC(=O)NCCCC[C@H](NC(=O)[C@H](Cc4ccc(O)cc4)NC(=O)[C@H]([C@@H](C)O)NC2=O)C(=O)N[C@@H](CO)C(=O)N[C@H](C(N)=O)CSSC[C@H](N)C(=O)N[C@@H](CCCCN)C(=O)N[C@@H](Cc2ccccc2)C(=O)N3)cc1 | < 6.00 | < 6.00 | < 6.00 | 7.74 | < 6.00 |
| NCCCC[C@@H]1NC(=O)[C@@H](Cc2c[nH]c3ccccc23)NC(=O)[C@H](Cc2ccccc2)NC(=O)[C@H](Cc2ccccc2)NC(=O)[C@@H](N)CSSC[C@@H](C(=O)O)NC(=O)[C@H](Cc2ccccc2)NC1=O | 6.10 | 6.04 | < 6.00 | < 6.00 | < 6.00 |
| CC(C)NCc1ccc(C[C@@H]2NC(=O)C(Cc3c[nH]c4ccccc34)NC(=O)[C@H](Cc3ccccc3)NC(=O)[C@@H](Cc3ccccc3)NC(=O)[C@H](NC(=O)[C@@H](N)Cc3ccc(O)cc3)CSSC[C@@H](C(=O)O)NC(=O)[C@@H]([C@@H](C)O)NC(=O)[C@H](Cc3ccccc3)NC(=O)[C@@H]([C@@H](C)O)NC2=O)cc1 (stereo in doubt) | < 6.00 | 6.35 | < 6.00 | 6.14 | – |

Next, values leading:

| pIC50 [1] | pIC50 [2] | pIC50 [3] | pIC50 [4] | pIC50 [5] | Structure (SMILES) |
| --- | --- | --- | --- | --- | --- |
| 7.00 | < 6.00 | < 6.00 | 6.11 | < 6.00 | CC(C)NCc1ccc(C[C@@H]2NC(=O)[C@@H](Cc3c[nH]c4ccccc34)NC(=O)[C@@H]3CCC(=O)NCCCCC[C@@H](NC(=O)[C@H](Cc4ccccc4)NC(=O)[C@H]([C@@H](C)O)NC2=O)C(=O)N[C@@H](CO)C(=O)N[C@H](C(=O)O)CSSC[C@H](NC(=O)[C@@H](N)Cc2ccc(O)cc2)C(=O)N[C@@H](CCCCN)C(=O)N[C@@H](Cc2ccccc2)C(=O)N3)cc1 |
| < 6.00 | < 6.00 | < 6.00 | 6.74 | < 6.00 | CC(C)NCc1ccc(C[C@@H]2NC(=O)[C@@H](Cc3c[nH]c4ccccc34)NC(=O)[C@@H]3CCC(=O)NCCCC[C@H](NC(=O)[C@H](Cc4ccccc4)NC(=O)[C@H]([C@@H](C)O)NC2=O)C(=O)N[C@@H](CO)C(=O)N[C@H](C(N)=O)CSSC[C@H](NC(=O)[C@@H](N)Cc2ccc(O)cc2)C(=O)N[C@@H](CCCCN)C(=O)N[C@@H](Cc2ccccc2)C(=O)N3)cc1 |
| < 6.00 | < 6.00 | < 6.00 | 6.26 | < 6.00 | CC(C)NCc1ccc(C[C@@H]2NC(=O)[C@@H](Cc3c[nH]c4ccccc34)NC(=O)[C@@H]3CCC(=O)NCCC[C@H](NC(=O)[C@H](Cc4ccccc4)NC(=O)[C@H]([C@@H](C)O)NC2=O)C(=O)N[C@@H](CO)C(=O)N[C@H](C(=O)O)CSSC[C@H](NC(=O)[C@@H](N)Cc2ccc(O)cc2)C(=O)N[C@@H](CCCCN)C(=O)N[C@@H](Cc2ccccc2)C(=O)N3)cc1 |
| < 6.00 | < 6.00 | < 6.00 | 7.28 | < 6.00 | CC(C)NCc1ccc(C[C@@H]2NC(=O)[C@@H](Cc3c[nH]c4ccccc34)NC(=O)[C@@H]3CCC(=O)NCCCC[C@H](NC(=O)[C@H](Cc4ccccc4)NC(=O)[C@H]([C@@H](C)O)NC2=O)C(=O)N[C@@H](CO)C(=O)N[C@H](C(=O)O)CSSC[C@H](NC(=O)[C@@H](N)Cc2ccc(O)cc2)C(=O)N[C@@H](CCCCN)C(=O)N[C@@H](Cc2ccccc2)C(=O)N3)cc1 |
| < 6.00 | < 6.00 | < 6.00 | < 6.00 | < 6.00 | CC(C)NCc1ccc(C[C@@H]2NC(=O)[C@@H](Cc3c[nH]c4ccccc34)NC(=O)[C@@H]3CC(=O)NCCC[C@H](NC(=O)[C@H](Cc4ccccc4)NC(=O)[C@H]([C@@H](C)O)NC2=O)C(=O)N[C@@H](CO)C(=O)N[C@H](C(=O)O)CSSC[C@H](NC(=O)[C@@H](N)Cc2ccc(O)cc2)C(=O)N[C@@H](CCCCN)C(=O)N[C@@H](Cc2ccccc2)C(=O)N3)cc1 |
| < 6.00 | 6.11 | < 6.00 | 6.69 | < 6.00 | CC(C)NCc1ccc(C[C@@H]2NC(=O)[C@@H](Cc3c[nH]c4ccccc34)NC(=O)[C@@H]3CCC(=O)NCCCCCC[C@@H](NC(=O)[C@H](Cc4ccccc4)NC(=O)[C@H]([C@@H](C)O)NC2=O)C(=O)N[C@@H](CO)C(=O)N[C@H](C(=O)O)CSSC[C@H](NC(=O)[C@@H](N)Cc2ccc(O)cc2)C(=O)N[C@@H](CCCCN)C(=O)N[C@@H](Cc2ccccc2)C(=O)N3)cc1 |
| < 6.00 | < 6.00 | < 6.00 | 6.68 | < 6.00 | CC(C)NCc1ccc(C[C@@H]2NC(=O)[C@@H](Cc3c[nH]c4ccccc34)NC(=O)[C@H](Cc3ccccc3)NC(=O)[C@@H]3CCC(=O)NCCCC[C@H](NC(=O)[C@H](Cc4ccccc4)NC(=O)[C@H]([C@@H](C)O)NC2=O)C(=O)N[C@@H](CO)C(=O)N[C@H](C(=O)O)CSSC[C@H](NC(=O)[C@@H](N)Cc2ccc(O)cc2)C(=O)N[C@@H](CCCCN)C(=O)N3)cc1 |
